In the RNAGym collection of RNA variant scans (doi:10.1126/science.aae0568):
Variants at the floor of the assay were thinned out.

B1: tRNA (parent)
chain: GUUCCGUUGGCGUAAUGGUAACGCGUCUCCCUCCUAAGGAGAAGACUGCGGGUUCGAGUCCCGUACGGAACG

Variants of: B1
Assay: yeast fitness relative to wild type (ratio to wild type); higher = fitter; tRNA-Arg(CCU), competitive growth, 37 C, YPD
How it was run: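 Amplicons of the tRNA-Arg(CCU) gene were sequenced, 100-nucleotide paired-end, from the start population and from each end population of a pooled yeast competition. The competition, in six parallel replicates, lasted 24 hours in YPD at 37°C. Fitness relative to wild type was calculated from changes in genotype frequencies. Genotypes had to have ≥ 100 starting reads, and estimates < 0.5 were set to 0.5.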

Variant	yeast fitness
C24A U54C	0.634
C24A C66G	0.548
C24A U28C	0.568
C24G G39A	0.643
C24G C34G U53A	0.552
C24G A36G C61A	≤ 0.5
C24G C61G	0.537
C24U C31G U32A	0.504
C24A C33A C46U C60G	≤ 0.5
C24U C31A U54C A57U	0.547
C24U C27U A40G	0.563
C24A U26A C31A C62A	≤ 0.5
C24G C30A C62G	≤ 0.5
C24G G51C	0.537
C24G A36C A40G A45U	≤ 0.5
C24U A40G C60U A65C	≤ 0.5
C24G C30U A43U	0.549
C24G C30U C34A A45G G51A	≤ 0.5
C24G C31G A43U	0.596
C24G C29A A43U A57G G68C	≤ 0.5
C24A C49U	0.614
C24G G25C C30G U32C G67C	≤ 0.5
C24U C27G U47C G56C U64C G68C	≤ 0.5
C24U A45C C49G A69C	≤ 0.5

Variant	yeast fitness
C24U C31G C55A A57U U59C C60U	≤ 0.5
C24G U26C C31U	0.747
C24G A45U G67A	≤ 0.5
C24A U35G G52A U64A	0.514
C24G C49G A70U	≤ 0.5
C24G C46U A70U	0.642
C24G C34U U53C C55G C62A	≤ 0.5
C24G C27A A45C C62G C66U	≤ 0.5
C24G C33U U47G	≤ 0.5
C24G C29G C33U	≤ 0.5
C24G G63A	0.554
C24U A36C A45C C55U A70U	≤ 0.5
C24A G44C C49A C60U A69C	0.599
C24G G48C A57G G68C	≤ 0.5
C24G C49G C55A	≤ 0.5
C24G C31U G50C C60G G63A	0.545
C24U C27U U47A A57G A70G	≤ 0.5
C24U A57G	0.809
C24G G38C A65C	0.513
C24G A37G G67C	0.549
C24G C30A U47C G63A	≤ 0.5
C24G A40G	0.647
C24G A40C	0.601
C24A U26G A43C C60U C62G G63A C66G A69G	≤ 0.5

Variant	yeast fitness
C24A G48A U53G G67C	≤ 0.5
C24U A37G	0.708
C24G C31G C61G	0.507
C24G C49U C55G	≤ 0.5
C24G A42G A43U U47A	0.635
C24U C27A C30U G68C	≤ 0.5
C24G U28C G50C	≤ 0.5
C24A U26A C31A	0.544
C24U A42G C49G C61G	0.627
C24G G41A C46U A65G	≤ 0.5
C24G C30G G39A G52A C55U	≤ 0.5
C24G C30U C31A	≤ 0.5
C24A U28C C61A	≤ 0.5
C24A C55A C62U A65C	0.529
C24G U28C	0.508
C24G A65U	0.742
C24G U26A U35A C55U A65G A69C	≤ 0.5
C24G U26A C46A G58C	≤ 0.5
C24G U35G C66U	≤ 0.5
C24U C27A C30G	≤ 0.5
C24G G50A A57G	≤ 0.5
C24G U28G C33U A42U G50A	≤ 0.5
C24G U54C G68C	≤ 0.5
C24A U26G A43C U64C	≤ 0.5

Variant	yeast fitness
C24U A36U C55G A57G G63C	≤ 0.5
C24U C29U	0.859
C24U C29A	0.656
C24A C34U C49A A65U	≤ 0.5
C24U A45U A65G	0.623
C24U C29G C62G	≤ 0.5
C24G C31U C33G	≤ 0.5
C24G U28G C46G G67U	≤ 0.5
C24G A37C A57U	≤ 0.5
C24G C30U C34A G51A	0.542
C24G C27U C62U A70U	≤ 0.5
C24G C46A	0.937
C24G C46U	0.654
C24U A37G A45U A69C	≤ 0.5
C24A C33A C49U A69U	≤ 0.5
C24G C30G G52A C60A	≤ 0.5
C24U A37G G39A G48C	≤ 0.5
C24A G25C	0.702
C24G G25A A45G C60A	≤ 0.5
C24G A45C	0.629
C24G A45G	0.637
C24G A45U	0.557
C24G U54G C55G C62U	≤ 0.5
C24G C27U A40U A57G C62G	≤ 0.5

Variant	yeast fitness
C24G C30A G44C U47C U59A A69C A70C	0.884
C24G C27U	0.73
C24G C27A	0.616
C24G C30U C61G	≤ 0.5
C24G A36G A45G A65U	≤ 0.5
C24A G39C G51A G63A	≤ 0.5
C24U A43U U47G	≤ 0.5
C24G C66U A69C	≤ 0.5
C24G U53G	≤ 0.5
C24G C29U U35C	≤ 0.5
C24U C31U C49U A70C	0.643
C24G G25C A40C A42U U47A C61G C66G	0.509
C24U C29U G51U	≤ 0.5
C24G C33G G51A U53A G56A G67C	0.541
C24U A42U A43C A57C C60A	0.637
C24U A45G C49U	0.931
C24G C29A G50C A57C	≤ 0.5
C24U A57G C60U G68C	≤ 0.5
C24G C29U G51C A70U	≤ 0.5
C24G C31G A36G A65U	≤ 0.5
C24U C31G U32A A43C	≤ 0.5
C24A U32C G39C A70C	≤ 0.5
C24U A42G A43G	0.733
C24U A36C G44C C62A	0.752

Variant	yeast fitness
C24G G25A	0.852
C24G C55U G67C	≤ 0.5
C24A C61U	0.718
C24U C29A A40G	0.514
C24U A36G G58C C66G G68A	0.569
C24U A36G U64A	0.595
C24G C27U A40U U59C G68A	0.582
C24U A37U A40U	0.568
C24G A42U C49U	≤ 0.5
C24U C31A	0.786
C24G A37G C61U	≤ 0.5
C24U C30A A37G U64A C66U A70G	≤ 0.5
C24U A40G	0.72
C24G U28G C29G U35G U47A	0.606
C24U A37U A43U	0.646
C24G C34G G44C	≤ 0.5
C24G G39C A57G A65G	≤ 0.5
C24G U35A G48C	≤ 0.5
C24A U26G A43C C62G G63A C66G A69G	0.531
C24A G56A	0.711
C24U A40C G52C G67A	≤ 0.5
C24U C29U A36C A42U C66A	≤ 0.5
C24G A36C A57C A69U A70C	≤ 0.5
C24U C27U G39C	≤ 0.5

Variant	yeast fitness
C24U C30A U35C U59C G63A	≤ 0.5
C24G C30A G44C U47C	0.567
C24G A40G G50C	0.599
C24U A70G	0.887
C24U C31A C33A C34U C46A C62U G67A	≤ 0.5
C24U A57G A65U	0.513
C24G C31U C55A	≤ 0.5
C24U A45G	1.03
C24G C30G G39A	0.593
C24U C33A G44C U47C	0.674
C24A U47G G58A C62A	≤ 0.5
C24G A37G G58A G67A	≤ 0.5
C24G A36U A40G U64C	≤ 0.5
C24A G48C	0.621
C24G A36C C49U A70C	≤ 0.5
C24G G25A C31G	0.703
C24A U59C	0.553
C24U C27U A40G G44A	≤ 0.5
C24G C34G	0.55
C24U A36U C49G	0.544
C24G C30G C31U U35A A36U G44A G63C	0.86
C24A G25A U35A	≤ 0.5
C24G C33U C61A A69U	≤ 0.5
